From PMC3705926 (Journal of ethnopharmacology, 2010)

Assays:
5-HT7 [1] = biological target: T1, 5-HT7 (Homo sapiens, UniProt P34969); experiment: Serotonin 5-HT7 receptor radioligand binding; conditions: read-out: IC50, binding to serotonin receptor 5-HT7
[2] = test system: 2ERE-luciferase reporter (ER) in MCF-7 cells; experiment: 2ERE-luciferase reporter gene assay in transiently transfected MCF-7 cells; type: cell-based, human; conditions: 1 μg/ml, 16 h
5-HT1A = biological target: T2, 5-HT1A (Homo sapiens, UniProt P08908); experiment: Serotonin 5-HT1A receptor radioligand binding; conditions: read-out: IC50, binding to serotonin receptor 5-HT1A
T2 sequence (P08908 1-422): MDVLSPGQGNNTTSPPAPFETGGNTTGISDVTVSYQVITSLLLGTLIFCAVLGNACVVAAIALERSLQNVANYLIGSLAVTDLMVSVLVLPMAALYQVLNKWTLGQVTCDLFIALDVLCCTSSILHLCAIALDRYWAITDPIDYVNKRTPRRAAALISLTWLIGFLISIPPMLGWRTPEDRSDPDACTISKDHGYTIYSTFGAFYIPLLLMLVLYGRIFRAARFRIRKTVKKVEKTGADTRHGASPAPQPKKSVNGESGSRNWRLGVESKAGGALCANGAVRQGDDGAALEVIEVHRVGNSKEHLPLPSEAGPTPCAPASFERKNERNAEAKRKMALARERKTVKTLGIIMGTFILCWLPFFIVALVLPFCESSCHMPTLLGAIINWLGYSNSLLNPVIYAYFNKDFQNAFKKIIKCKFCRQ
Method in brief: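 Competition binding used Cos M6 cell membrane homogenate with [3H]5-CT (1.0 nM final) in 100 mM Tris-HCl, 1 mM EDTA, 1% ascorbic acid, pH 7.7, at 37°C for 30 min. Binding was stopped by rapid filtration and four ice-cold buffer washes, then counted by scintillation. IC50 came from non-linear curve fitting of at least triplicate determinations.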

5-HT7 [3] = biological target: T1, 5-HT7; experiment: GTP shift experiment, [3H]LSD binding with or without 100 μM GTP
[4] = [3H]-LSD displacement, absence of GTP, two-site fit

T1 sequence (P34969 whole entry): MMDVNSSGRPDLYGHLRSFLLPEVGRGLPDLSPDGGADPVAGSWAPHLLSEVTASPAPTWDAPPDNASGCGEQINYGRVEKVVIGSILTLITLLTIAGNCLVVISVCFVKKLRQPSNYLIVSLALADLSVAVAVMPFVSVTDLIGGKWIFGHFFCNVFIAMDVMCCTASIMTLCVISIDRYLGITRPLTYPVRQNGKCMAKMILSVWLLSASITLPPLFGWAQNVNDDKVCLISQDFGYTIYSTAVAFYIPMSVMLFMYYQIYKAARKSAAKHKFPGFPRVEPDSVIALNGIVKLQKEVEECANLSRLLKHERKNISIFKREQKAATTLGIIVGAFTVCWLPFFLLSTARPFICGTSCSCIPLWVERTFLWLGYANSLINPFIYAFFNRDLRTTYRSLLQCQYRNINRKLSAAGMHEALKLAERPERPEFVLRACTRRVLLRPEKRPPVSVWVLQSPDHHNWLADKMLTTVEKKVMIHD

## 5, 6-Z-fadyenolide [Compound 2]
5-HT7 [1]
  IC50: 23.2 µM
[2]
  fold increase in luciferase activity: 9.8 fold

## 9, 10-methylenedioxy-5, 6-Z-fadyenolide [Compound 1]
5-HT1A
  IC50: 16.1 µM
5-HT7 [3]; [4]
  IC50, high-affinity state: 0.014 µg/mL
  IC50, low affinity state: 37.7 µg/mL
  Ki, high-affinity state: 0.00848 µg/mL
  Ki, low affinity state: 0.0267 µg/mL
5-HT7 [3]; from GTP shift of the binding curve
  agonist/antagonist character at the 5-HT7 receptor: partial agonist
5-HT7 [3]; with 100 μM GTP
  IC50 after addition of GTP (monophasic, low-affinity state): 11.5 µg/mL
  Ki after addition of GTP: 6880 µg/mL
5-HT7 [1]
  IC50: 8.3 µM
[2]
  fold increase in luciferase activity: not active

## piperolide [Compound 3]
5-HT7 [1]
  IC50: 34.7 µM
[2]
  fold increase in luciferase activity: 8.4 fold
